Test results from ChEMBL document CHEMBL2057171, “Arylstibonic acids are potent and isoform-selective inhibitors of Cdc25a and Cdc25b phosphatases” (Bioorg Med Chem, 2012).
Calls of active or inactive are those of the source. The rule behind the calls is not given here.

Experiments:
Rattus norvegicus = species: Rattus norvegicus; test: Inhibition of rat GST-tagged synaptojanin SAC1 domain expressed in Escherichia coli XL-1 blue using I(1,4,5))P3 as substrate at 5 uM by malachite green assay
In short: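 GST-synaptojanin was expressed in E. coli XL-1 blue (1 mM IPTG, 18°C, 24 h) and purified on glutathione sepharose. Substrate: 50 µM PI(4)P in octylglucoside mixed micelles for synaptojanin; 50 µM I(1,4,5)P3 for SAC1. Assay ran at 37°C in 100 mM Tris pH 7.4, 4 mM MgCl2 with 5 µM compound. Malachite green stopped the reaction, colour developed 10 min, and absorbance was read at 625 nm. Heat-denatured enzyme served as blank. Triplicates.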

[1] = molecular target: Receptor-type tyrosine-protein phosphatase beta (Homo sapiens) (UniProt P23467); test: Inhibition of PTP-beta receptor using p-NPP as substrate at 5 uM by colorimetric analysis
In short: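 Purchased PTP-β assayed with 1 mM p-NPP (near KM) in 25 mM Hepes pH 7.4, 50 mM NaCl, 5 mM DTT; arylstibonate fixed at 5 µM. The reaction was started by adding p-NPP in water, and p-nitrophenol release was read at 405 nm. Reported as % inhibition from triplicates, with standard error.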

[2] = molecular target: M-phase inducer phosphatase 2 (Homo sapiens) (UniProt P30305); test: Mixed-type inhibition of N-terminal His-tagged Cdc25b catalytic domain expressed in Escherichia coli BL21(DE3) using 3-O-Methylfluorescein phosphate as substrate by Michaelis-Menten plot analysis
In short: (§1)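 Steady-state kinetics of the Cdc25a and Cdc25b catalytic domains with varying OMFP and several arylstibonate concentrations. Run at 20 °C in 100 mM Tris pH 7.4 with 2 mM DTT, after a 10 min RT enzyme–inhibitor preincubation. Fluorescence read at ex 485/em 525 nm. Michaelis–Menten plots give apparent Km and Vmax; secondary plots give Ki.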

[3] = molecular target: M-phase inducer phosphatase 1 (Homo sapiens) (UniProt P30304); test: Mixed-type inhibition of N-terminal His-tagged Cdc25a catalytic domain expressed in Escherichia coli BL21(DE3) using 3-O-Methylfluorescein phosphate as substrate by Michaelis-Menten plot analysis; in short: as §1
[4] = molecular target: M-phase inducer phosphatase 2 (Homo sapiens) (UniProt P30305); test: Reversible inhibition of N-terminal His-tagged Cdc25b catalytic domain expressed in Escherichia coli BL21(DE3) using 3-O-Methylfluorescein phosphate as substrate at 4 times IC50 by 10-fold dilution method
In short: (§2)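 Reversibility test by dilution. Cdc25a or Cdc25b is preincubated with arylstibonate, then diluted 10-fold in reaction buffer (100 mM Tris pH 7.4, 2 mM DTT). Activity is then measured in the OMFP fluorescence assay (ex 485/em 525 nm, 20 °C) and expressed as % of the uninhibited reaction.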

[5] = molecular target: M-phase inducer phosphatase 1 (Homo sapiens) (UniProt P30304); test: Reversible inhibition of N-terminal His-tagged Cdc25a catalytic domain expressed in Escherichia coli BL21(DE3) using 3-O-Methylfluorescein phosphate as substrate at 4 times IC50 by 10-fold dilution method; in short: as §2

M-phase inducer phosphatase 2 (Homo sapiens), sequence (P30305 whole entry, the tested form may be a part): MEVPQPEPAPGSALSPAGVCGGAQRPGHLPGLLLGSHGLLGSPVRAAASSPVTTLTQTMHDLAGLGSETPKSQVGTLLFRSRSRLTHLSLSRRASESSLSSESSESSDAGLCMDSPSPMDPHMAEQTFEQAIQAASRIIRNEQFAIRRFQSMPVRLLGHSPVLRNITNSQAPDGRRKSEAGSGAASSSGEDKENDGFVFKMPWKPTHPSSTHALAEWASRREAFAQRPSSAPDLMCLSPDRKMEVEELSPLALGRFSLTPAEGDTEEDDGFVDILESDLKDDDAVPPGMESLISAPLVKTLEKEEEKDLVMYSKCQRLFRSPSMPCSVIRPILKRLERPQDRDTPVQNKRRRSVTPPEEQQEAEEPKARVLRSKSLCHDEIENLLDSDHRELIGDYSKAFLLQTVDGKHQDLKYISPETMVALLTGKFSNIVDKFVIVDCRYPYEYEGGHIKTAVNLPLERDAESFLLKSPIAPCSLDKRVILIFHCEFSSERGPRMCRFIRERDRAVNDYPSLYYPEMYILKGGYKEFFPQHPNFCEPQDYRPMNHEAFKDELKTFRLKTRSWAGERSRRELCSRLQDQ
Receptor-type tyrosine-protein phosphatase beta (Homo sapiens), sequence (P23467 whole entry, looked up): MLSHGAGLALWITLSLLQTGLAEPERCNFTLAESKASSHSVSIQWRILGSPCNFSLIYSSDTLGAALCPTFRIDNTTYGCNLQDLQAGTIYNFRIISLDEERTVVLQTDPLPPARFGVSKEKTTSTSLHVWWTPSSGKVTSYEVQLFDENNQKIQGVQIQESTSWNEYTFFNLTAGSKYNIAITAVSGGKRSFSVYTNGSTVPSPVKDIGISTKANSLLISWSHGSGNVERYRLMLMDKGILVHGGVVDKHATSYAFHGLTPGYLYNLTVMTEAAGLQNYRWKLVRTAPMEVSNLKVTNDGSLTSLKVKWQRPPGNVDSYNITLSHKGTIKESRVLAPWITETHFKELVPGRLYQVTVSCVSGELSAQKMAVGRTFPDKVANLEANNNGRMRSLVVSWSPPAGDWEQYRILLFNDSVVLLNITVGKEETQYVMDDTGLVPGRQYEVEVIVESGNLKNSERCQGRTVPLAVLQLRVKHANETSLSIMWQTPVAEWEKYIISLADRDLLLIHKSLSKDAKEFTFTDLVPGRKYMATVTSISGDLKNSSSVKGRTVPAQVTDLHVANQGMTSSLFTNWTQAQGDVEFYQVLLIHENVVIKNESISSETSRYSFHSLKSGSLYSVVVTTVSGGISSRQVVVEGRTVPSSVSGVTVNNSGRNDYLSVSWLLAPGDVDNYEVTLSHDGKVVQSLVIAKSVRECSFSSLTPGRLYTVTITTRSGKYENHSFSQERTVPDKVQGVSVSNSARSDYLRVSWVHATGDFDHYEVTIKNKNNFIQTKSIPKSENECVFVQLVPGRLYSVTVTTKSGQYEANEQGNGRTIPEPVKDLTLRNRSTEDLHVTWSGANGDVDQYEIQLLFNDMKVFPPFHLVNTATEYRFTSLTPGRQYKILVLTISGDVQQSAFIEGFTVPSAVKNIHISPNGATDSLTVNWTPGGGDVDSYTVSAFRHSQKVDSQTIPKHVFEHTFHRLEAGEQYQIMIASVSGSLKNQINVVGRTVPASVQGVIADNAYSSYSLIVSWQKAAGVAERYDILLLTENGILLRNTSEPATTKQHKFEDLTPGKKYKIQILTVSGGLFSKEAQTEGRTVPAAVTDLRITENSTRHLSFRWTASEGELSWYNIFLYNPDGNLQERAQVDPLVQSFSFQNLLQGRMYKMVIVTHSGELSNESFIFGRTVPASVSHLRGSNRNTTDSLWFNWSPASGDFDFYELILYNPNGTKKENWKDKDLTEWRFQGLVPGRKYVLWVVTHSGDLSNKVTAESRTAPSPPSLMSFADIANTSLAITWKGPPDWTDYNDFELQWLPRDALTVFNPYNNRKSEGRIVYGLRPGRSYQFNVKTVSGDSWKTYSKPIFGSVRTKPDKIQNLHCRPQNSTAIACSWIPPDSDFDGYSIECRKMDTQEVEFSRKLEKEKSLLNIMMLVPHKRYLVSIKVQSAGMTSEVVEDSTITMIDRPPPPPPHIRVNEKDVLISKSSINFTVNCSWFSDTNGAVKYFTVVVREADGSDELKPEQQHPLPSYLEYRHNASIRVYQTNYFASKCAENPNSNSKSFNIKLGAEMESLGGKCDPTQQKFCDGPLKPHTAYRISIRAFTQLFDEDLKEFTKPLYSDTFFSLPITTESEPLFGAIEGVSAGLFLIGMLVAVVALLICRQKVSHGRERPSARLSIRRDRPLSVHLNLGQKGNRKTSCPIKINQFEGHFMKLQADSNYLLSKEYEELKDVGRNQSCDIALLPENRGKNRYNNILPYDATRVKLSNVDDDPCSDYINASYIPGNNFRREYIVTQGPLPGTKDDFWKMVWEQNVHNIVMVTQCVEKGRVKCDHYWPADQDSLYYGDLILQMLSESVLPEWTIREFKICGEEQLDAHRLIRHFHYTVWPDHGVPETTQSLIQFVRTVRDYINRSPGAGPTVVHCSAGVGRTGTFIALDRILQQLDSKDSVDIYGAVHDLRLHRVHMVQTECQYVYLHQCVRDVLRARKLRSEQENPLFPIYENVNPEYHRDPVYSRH
M-phase inducer phosphatase 1 (Homo sapiens), sequence (P30304 whole entry, the tested form may be a part): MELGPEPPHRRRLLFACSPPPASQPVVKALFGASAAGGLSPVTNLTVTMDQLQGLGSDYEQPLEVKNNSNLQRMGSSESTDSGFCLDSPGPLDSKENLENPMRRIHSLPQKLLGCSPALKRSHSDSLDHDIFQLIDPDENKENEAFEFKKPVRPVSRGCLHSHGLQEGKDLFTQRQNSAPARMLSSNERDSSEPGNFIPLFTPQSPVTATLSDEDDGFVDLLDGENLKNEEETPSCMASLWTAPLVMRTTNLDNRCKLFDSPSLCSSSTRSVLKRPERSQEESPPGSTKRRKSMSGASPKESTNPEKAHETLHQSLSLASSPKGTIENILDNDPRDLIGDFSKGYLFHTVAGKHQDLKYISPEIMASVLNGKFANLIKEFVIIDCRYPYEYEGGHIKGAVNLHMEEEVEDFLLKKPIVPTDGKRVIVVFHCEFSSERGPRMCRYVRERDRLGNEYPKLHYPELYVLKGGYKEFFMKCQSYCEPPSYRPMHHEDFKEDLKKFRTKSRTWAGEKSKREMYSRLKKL

Substance | inhibition (Rattus norvegicus) | inhibition [1] | inhibition [2] | inhibition [3] | inhibition [4] | inhibition [5]
3-(3-ethoxy-2-(ethoxycarbonyl)-3-oxopropyl)phenylstibonic acid | < 40% | inactive |  |  |  | 
3-(3-stibonophenyl)propanoic acid | > 40% | > 90% | Active | Active | Active | Active
(E)-3-(3-stibonophenyl)acrylic acid | > 40% | > 90% | Active | Active | Active | Active
3-(methoxycarbonyl)phenylstibonic acid | < 40% | inactive |  |  |  | 
4-stibonophthalic acid | < 40% | 51% |  |  |  | 
2-nitro-4-stibonobenzoic acid | > 40% | > 90% |  |  |  | 
4-((4-hydroxyphenyl)diazenyl)phenylstibonic acid | > 40% | > 90% |  |  |  | 
4-iodophenylstibonic acid | > 40% | > 90% |  |  |  | 

Continued, in another order:

inhibition (Rattus norvegicus) | inhibition [1] | Substance | inhibition [2] | inhibition [3] | inhibition [4] | inhibition [5]
< 40% | 50% | 3-nitrophenylstibonic acid |  |  |  | 
> 40% | > 90% | 4-(2-ethoxy-2-oxoethyl)phenylstibonic acid |  |  |  | 
< 40% | inactive | 4-hydroxyphenylstibonic acid |  |  |  | 
> 40% | > 90% | 2-(3-stibonophenoxy)acetic acid |  |  |  | 
> 40% | > 90% | 4-benzamidophenylstibonic acid |  |  |  | 
< 40% | 78% | 3-stibonobenzoic acid |  |  |  | 
> 40% | > 90% | 2-(3-stibonobenzyl)malonic acid |  |  |  | 
< 40% | inactive | PHENYLSTIBONIC ACID |  |  |  | 
> 40% | > 90% | 2-nitrophenylstibonic acid |  |  |  | 
< 40% | 72% | 4-stibonobenzoic acid |  |  |  | 
< 40% | 67% | 2-(4-stibonobenzyl)malonic acid |  |  |  | 
